Source: PubChem BioAssay (The Scripps Research Institute Molecular Screening Center)
TAAR1 agonist – human TAAR1 agonists, primary screen, Fluo-8 calcium fluorescence, CHO RD-HGA16 cells; AID 624467, 2012; Trace amine-associated receptor 1 (Homo sapiens), Q96RJ0; vehicle wells 0%, saturating PEA agonist 100%; activation, % at 3 µM; hit rate 0.99% among 360,000;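 active = activation above the mean activation of all test compounds in the run plus 3 SD, cut at about 38% in these data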
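test system = CHO RD-HGA16 cells carrying human TAAR1 plus Gα16 | schedule = 17-24 h seeding, 75 min 37 °C dye, 30 min RT | compound dosing = 3 µM single concentration | control set = DMSO and PEA EC100 | replicates = n 1 | signal = Fluo-8 fluorescence, 5 s baseline then 140 s kinetic read | measure = percent activation vs PEA EC100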
TAAR1 antag – human TAAR1 antagonists, primary screen, Fluo-8 calcium fluorescence, CHO RD-HGA16 cells; Trace amine-associated receptor 1 (Homo sapiens), Q96RJ0; antagonist; inhibition, % at 3 µM; hit rate 1.5% among 360,000;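 active = inhibition above a per-plate cutoff, the mean inhibition of test compounds on that plate plus 3 SD, cut at about 49% in these data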;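 also: 0% = DMSO plus EC80 beta-PEA response and 100% = DMSO alone without agonist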
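Test system: RD-HGA16 CHO cells with stable hTAAR1 and Gα16 / Probe or stimulus: EC80 β-phenethylamine stimulus / Times: seeding 17-24 h prior, 75-min 37 °C, 30-min RT dye loading / Detection: Fluo-8 calcium-sensitive fluorescence / Read-out basis: % inhibition scaled between DMSO and EC80 PEA controls / Repeats: singlicate, one well per test compound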
OXTR potentiate – human OXTR potentiators, primary screen, fluorescence, CHO-OTR cells, Fluo-8 calcium. Oxytocin receptor (Homo sapiens), P30559. Fluo-8 calcium fluorescence, potentiator mode; 0% = oxytocin EC15, 100% = EC100. activation, % at 3 µM. hit rate 0.061% among 320,000. AID 2445, 2010;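 active = activation above that plate's cutoff, the mean activation of tested compounds plus 3 SD, cut at about 6.6% in these data, passing the limit was not always enough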;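 also: 100% uses oxytocin at 75 nM as the full agonist control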
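Assay system: CHO-OTR cells, human receptor / Also added: oxytocin at about EC15, sub-maximal agonist stimulus / Dosing: single dose, 3.0 µM nominal final compound concentration / Incubation: 6 min pre-incubation, 100 s read / Technique: Fluo-8 calcium dye fluorescence / Read-out: % activation vs EC15 and EC100 oxytocin / Benchmarks: EC15 oxytocin low, 75 nM oxytocin high / Replicates: singlicate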
V1aR counter – agonists of human V1a receptor, primary screen, counter-screen for OXTR agonist project, fluorescence, CHO-V1R cells | Vasopressin V1a receptor (Homo sapiens), P37288 | activation, % at 3 µM | Fluo-8 calcium fluorescence, agonist mode; 0% DMSO, 100% 3 nM vasopressin | hit rate 0.25% among 320,000 | AID 2797, 2010;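 active = activation above the mean activation of all tested compounds plus 3 SD, per screening run, cut at about 20% in these data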;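 also: signal is peak over basal fluorescence ratio across a 100 second FLIPR read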
Target sequence (P37288 whole entry, looked up): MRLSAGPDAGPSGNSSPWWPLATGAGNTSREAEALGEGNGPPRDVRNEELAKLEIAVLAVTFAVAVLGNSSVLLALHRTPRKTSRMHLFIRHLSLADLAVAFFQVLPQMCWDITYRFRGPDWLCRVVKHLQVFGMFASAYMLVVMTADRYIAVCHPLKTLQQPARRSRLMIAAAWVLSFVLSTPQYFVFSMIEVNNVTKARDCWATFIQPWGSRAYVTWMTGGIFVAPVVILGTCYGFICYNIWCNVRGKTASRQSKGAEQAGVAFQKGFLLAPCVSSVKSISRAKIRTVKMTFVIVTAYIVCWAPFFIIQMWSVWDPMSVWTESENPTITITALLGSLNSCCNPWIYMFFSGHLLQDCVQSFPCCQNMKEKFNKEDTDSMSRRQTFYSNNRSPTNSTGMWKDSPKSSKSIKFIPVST
OXTR ag – human OXTR agonists, primary screen, fluorescence, CHO-OTR cells, Fluo-8 calcium; Oxytocin receptor (Homo sapiens), P30559; Fluo-8 calcium fluorescence; normalized: DMSO 0%, oxytocin 100%; activation, % at 3 µM; hit rate 0.32% among 320,000;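 active = activation above the mean of all tested compounds plus 3 SD, cutoff set per screening run, cut at about 20% in these data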;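 also: peak over basal fluorescence ratio from a 100 s FLIPR kinetic read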
Numbers without * were called inactive; nt = no result given. Most compounds without a hit are left out; they make up all but 2.3% or so of the library.

SMILES	TAAR1 agonist	TAAR1 antag	OXTR potentiate	V1aR counter	OXTR ag
O=C(COC(=O)CSc1ccc([N+](=O)[O-])cc1)NCC1CCCO1 (stereo not drawn)	4	-9	nt	nt	nt
CCOC(=O)/C(=C/C=C1\Sc2cc(OCC)c(OCC)cc2N1CC)C(C)=O	158*	73*	-16	289*	248*
CCCNS(=O)(=O)c1cccc(C(=O)OCc2cc(=O)oc3cc(OC)ccc23)c1	9	52*	-29	8	9
COc1ccccc1-c1cccc(-c2nc(C(=O)N3CCCCC3)cc3c2[C@H](CCO)N(S(=O)C(C)(C)C)C3)c1 (stereo partly drawn)	15	58*	nt	nt	nt
CC(C)c1ccc(NC(=O)NCc2cccnc2)cc1	2	-1	1	1	-1
CN(C)S(=O)(=O)N1CCC(Oc2ccc(C(=O)NC3Cc4ccccc4C3)cc2)CC1	15	58*	-23	9	10
CCOC(=O)C1=C(C)N=C2SC(C(=O)OC)=CC(=O)N2C1c1ccc(OC)cc1 (stereo not drawn)	1	-31	1	0	1
COc1cccc(OC)c1C(=O)NC(=S)Nc1cc(-c2nc3ccccc3[nH]2)ccc1Cl	11	50*	-2	0	0
O=C(c1nc2ccc(Cl)cn2c1CN1CCCC1)N1CCc2ccccc2C1	47*	-18	-3	2	1
COc1ccc(C2NC(=O)CCC2[N+](=O)[O-])cc1 (stereo not drawn)	2	2	-5	-1	2
N#CC1(c2ccccc2)CCC(NCCc2ccccc2)CC1 (stereo not drawn)	41*	9	-19	5	2
CC1=CC2=NC(=O)/C(=C/c3coc4ccc(Cl)cc4c3=O)C(=N)N2O1	43*	27	-19	34*	55*
CCCCN(CCCC)C(=S)NC(=O)c1ccccc1Cl	-1	-23	-4	-1	-2
O=C(CNC(=O)c1ccccc1)OCC(=O)c1c[nH]c2ccccc12	40*	22	2	0	0
CCN(C[C@H]1N[C@@](CC)(C(=O)OC)[C@H]2C(=O)N(Cc3ccccc3)C(=O)[C@@H]12)C(=O)c1ccc(C(C)(C)C)cc1	13	54*	-3	-2	-3
COc1cc(/C=C2\COC/C(=C\c3cc(OC)c(OC)c(OC)c3)C2=O)cc(OC)c1OC	6	53*	nt	nt	nt
O=C(Nc1ccc(S(=O)(=O)N2CCOCC2)cc1)c1cc(-c2cc(Cl)ccc2O)n[nH]1	20	56*	-8	13	7
COc1ccc(-c2cc(C(=O)N(C)Cc3nc4ccccc4c(=O)[nH]3)c3ccccc3n2)cc1OC	11	59*	-1	11	-1
CCOC(=O)C1CCCN(C(=S)Nc2ccc(Nc3ccccc3)cc2)C1 (stereo not drawn)	44*	42	-16	0	0
CC1=CC(C)(C)N(C(=O)CCl)c2cc(C)ccc21	0	-13	-7	-1	-2
COc1ccc(N2C(=O)C(CC(=O)Nc3ccc(F)cc3)N(CCc3ccc(OC)c(OC)c3)C2=O)cc1 (stereo not drawn)	6	16	-11	0	1
C[C@H]1CN([C@@H](C)CO)C(=O)c2cccc(NS(=O)(=O)c3ccc(Cl)cc3)c2O[C@@H]1CN(C)CC1CCCCC1	-2	12	4	0	0
Fc1ccc(C2=CC(c3ccco3)n3ncnc3N2)cc1 (stereo not drawn)	nt	nt	4	5	2
CCCCOc1ccc(C(=O)NNC(=S)NC(=O)CC)cc1	nt	nt	4	0	-2
COc1ccc(/C=C(\C#N)c2nc3ccc(C)cc3[nH]2)cc1Oc1ccc(C(F)(F)F)cc1[N+](=O)[O-]	3	-1	-2	0	-1
SMILES	TAAR1 agonist	TAAR1 antag	OXTR potentiate	V1aR counter	OXTR ag
CN(CC(=O)Nc1c(Cl)cccc1Cl)C(=O)c1cc2ccccc2cc1O	3	3	-10	-1	1
C[C@H]1COC(=O)[C@@H](Cc2ccc(F)cc2)C/C=C\C[C@H](CC(=O)N(CCO)Cc2ccccc2)C(=O)N1	5	-8	-6	0	0
Cc1cc(NS(C)(=O)=O)c(=O)n(Cc2c(F)cccc2Cl)c1	2	-23	2	0	0
O=C(COC(=O)c1c2c(nc3ccccc13)/C(=C\c1cccs1)CCC2)Nc1ccccc1	3	20	-4	0	1
CC1(C(=O)Nc2cccc(OC(F)(F)F)c2)Cc2c(-c3cccc(C(N)=O)c3)ccnc2O1 (stereo not drawn)	5	2	nt	nt	nt
CC(C)Oc1cc(F)ccc1-c1cc(C(=O)Nc2ccccc2)[nH]n1	0	54*	nt	nt	nt
COc1ccc(Cc2nnc(NC(=O)CSc3ccc(C)cc3)s2)cc1	8	-13	1	0	1
CCN(CC)S(=O)(=O)c1ccc2c3c(cccc13)C(=O)N2	0	-22	-5	0	0
CSc1ncnc2c1ccn2CC(=O)Nc1ccc(C)c(C)c1	43*	14	-2	2	1
CC1(C(=O)NCc2ccc(Cl)c(Cl)c2)Oc2cccnc2NC1=O (stereo not drawn)	53*	28	-24	21*	25*
CCc1cccc(C)c1NC(=O)c1cc(-c2ccncc2)nc2ccccc12	9	49*	nt	nt	nt
CC(=O)c1c(COC(=O)c2ccncc2)nc2ccccc2[n+]1[O-]	6	-20	-13	1	0
Cc1cccc(NS(=O)(=O)c2csc(C(N)=O)c2)c1C	2	4	-6	4	2
CCCc1c(C(=O)N/N=C/c2ccc(C)o2)nnn1-c1nonc1N	17	14	nt	nt	nt
CCC(=O)c1ccc(OCC(=O)OCC(=O)N2c3ccccc3NC(=O)C2(C)C)cc1	13	52*	-15	9	5
O=S(=O)(c1ccccc1F)N1CCN(c2nc(-c3cccnc3)nc3ccccc23)CC1	13	57*	-2	1	-1
O=C(CCn1nc(-c2ccc(Cl)cc2)ccc1=O)N1CCN(c2ccc(F)cc2)CC1	0	-18	-12	3	-2
Cc1ccccc1NC(=O)c1cc(-c2ccco2)nc2ccccc12	7	60*	nt	nt	nt
CCOC(=O)N1CCN(C(=O)C2CCN(C(=O)c3ccccc3C)CC2)CC1	66*	18	nt	nt	nt
Cc1ccccc1N(CC(=O)N1CCCCCC1)S(C)(=O)=O	1	9	2	1	1
CCN1CCN(C(=O)CCCCCn2c(=O)[nH]c3cc(C(=O)OC)ccc3c2=O)CC1	0	1	-10	0	7
CCc1cccc2c(C(=O)COC(=O)[C@@H]3CC(O)CN3S(=O)(=O)c3ccccc3[N+](=O)[O-])c[nH]c12 (stereo partly drawn)	11	56*	-2	0	0
